Screening data deposited in PubChem by several laboratories.
Hits are enriched below; roughly 3.7% of the tested compounds scored in any of these assays.
Dynein transport: blocks dynein driven cargo transport along microtubules | 3617.4 mouse cells, GR-EGFP nuclear translocation imaging; test concentration mostly 20 µM; stimulated with dexamethasone, 1 µM; stronger effect = lower value | z-score, hits read low | actives 0.47% (n = 220,000);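 active = plate z-score of nuclear minus cytoplasmic receptor signal below a set negative limit, without overly bright fluorescence or cell loss, cut at about -3.5 in these data, passing the limit was not always enough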;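 also: z-score of nuclear minus cytoplasmic ring GR-EGFP intensity difference per well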
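medium = tetracycline-free induction medium containing charcoal-stripped FBS | probe or stimulus = dexamethasone, 1.0 µM final | timing = 48 h induction, then 1 h compound, then 30 min agonist, 37 °C | detection = automated 10x imaging of fixed Hoechst-stained cells | read-out basis = nuclear versus cytoplasmic GR-EGFP signal, averaged per well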
Mdm2-MdmX inh: human Mdm2/MdmX binding inhibition; SaOS-2 split-luciferase Mdm2/MdmX complementation, luminescence; actives 3% (n = 330,000); inhibition, % at 8 µM;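 active = inhibition of at least 50% at 8 µM in the primary screen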
CHOP UPR activ: apoptotic UPR (CHOP) activation; actives 0.34% (n = 330,000); CHO-CHOP luciferase reporter, luminescence; percent of tunicamycin response over DMSO baseline; activation, % at 10 µM;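 active = at 10 µM dose, activation of 40% or more, normalized to positive control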;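 also: 100% = tunicamycin at 10 µg/mL and 0% = DMSO alone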
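measured by = luciferase luminescence | assay system = CHO-CHOP cells, stable luciferase reporter of PERK-eIF2a-CHOP signalling | amount = 500 reporter cells seeded per well | timing = 6 h compound exposure at 37 °C after overnight seeding | controls = positive tunicamycin 10 µg/mL, negative DMSO alone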
MDM2 E3 inh: Mdm2 E3 ligase (human) inhibition; cell-based MDM2 ubiquitination luciferase reporter, 2 h; 0 = plate control, 100 = twice control, blank-subtracted; signal enhancement, % at 5 µM; actives 0.11% (n = 210,000);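 active = signal enhancement of 30% or more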;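 also: luminescence tracks abundance of the self-degrading MDM2-luciferase fusion protein; higher signal means inhibition of MDM2 E3 ligase activity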
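Buffer or medium: Cells held in DMEM | Assay system: Stable mammalian line carrying autodegrading MDM2–luciferase fusion reporter | Quantity: 2000 cells/well | Times: 4 h settle plus 2 h compound, 37 °C | Doses: One concentration, 5 µM, with 0.2% DMSO | Technique: Luminescence with SteadyLite reagent, 15 min at room temperature | Benchmarks: Plate controls and plate blanks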
XBP1 UPR activ: adaptive UPR (XBP1) activation; CHO-XBP1 luciferase reporter, IRE1-XBP1 UPR activation, luminescence; percent of tunicamycin response, DMSO as zero; activation, % at 20 µM; actives 0.33% (n = 330,000);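 active = versus positive control, 20 µM dose yields 30% or more activation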;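 also: 100% = tunicamycin at 10 µg/mL and 0% = DMSO only wells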
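Assay system: IRE1-XBP1 luciferase reporter CHO line. Input: 1000 cells/well. Buffer or medium: F12 with 10% serum. Doses: 20 µM, 1% DMSO. Times: overnight seeding at 37 °C, 6 h compound treatment at 37 °C. Technique: Steady-Glo luciferase glow luminescence, 10 min after reagent addition.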
Beta2AR agonist: agonists of human beta-2 adrenergic receptor inducing internalization; response, % (no concentration beside the values); P07550; Am2.2-beta2AR cells, FAP receptor internalization, flow cytometry; actives 0.43% (n = 340,000);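 active = response above a set limit, near 3 SD of response in nonfluorescent compounds, cut at about 42% in these data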
Dynein inh conf: dynein cargo transport inhibition, confirmation; shares compounds with Dynein transport; 3617.4 GR-EGFP nuclear translocation imaging, dexamethasone-induced; calls only at 20 µM; actives 69% (n = 1,000); AID 463116;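 active = inhibition of receptor movement into the nucleus at or above a set limit in both runs, with normal cell brightness and cell count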;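 also: dexamethasone at 1 µM final in well for 30 min; nuclear minus cytoplasmic GR-EGFP mean intensity difference in channel 2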
* hit, by the source's call; i = inactive; x = not tested or not shown; + = active, no number.

SMILES	Dynein transport	Mdm2-MdmX inh	CHOP UPR activ	MDM2 E3 inh	XBP1 UPR activ	Beta2AR agonist	Dynein inh conf
CCOC(=O)N1CCC(N2Cc3cccc(C(=O)Nc4ccc(N(CC)CC)cc4C)c3C2=O)CC1	x	40	1	x	-4	13	x
CCOc1cc(C)nc(NCc2ccccc2)n1	-1.9	-15	0	-24	0	-9	x
Nc1c(C(=O)C2CC2)sc2nc(-c3cccs3)cc(C(F)(F)F)c12	-5.6	3	-4	-20	1	i	i
O=c1ccc(-c2ccc(S(=O)(=O)N3CCN(c4cccc(Cl)c4)CC3)o2)n[nH]1	x	13	0	x	-3	1	x
CC(C)c1nc(SCC(=O)NCC2CCCO2)c2c(=O)n(C)c(=O)n(C)c2n1 (stereo unspecified)	x	21	3	x	-3	-1	x
N/C(=N\OC(=O)c1ccc(Cl)cc1Cl)c1ccccc1	0.65	-35	-5	-27	-3	-4	x
O=S(=O)(c1ccc(Cl)cc1)N1CCCc2ccccc21	x	10	2	x	-4	-2	x
N#Cc1c(C(F)(F)F)cc(-c2ccccc2)nc1SCc1nc(N)nc(N2CCOCC2)n1	-3.8	20	1	-16	1	-177	+
CCn1c(SCC(=O)Nc2nc3ccc(OC)cc3s2)nc2c1c(=O)n(C)c(=O)n2C	-0.41	22	2	21	7	15	x
COC(=O)c1cc(=O)n(CCc2ccccc2)c(=Nc2ccc(F)cc2)s1	-3.3	28	6	-1	5	4	x
O=C1N=C2N(CCN3CCCCC3)c3ccccc3N2/C1=C\c1ccc([N+](=O)[O-])o1	-4*	x	x	-12	x	x	+
Cc1ccc(-c2cc(C(F)F)nc(S(C)(=O)=O)n2)cc1	-4.5*	43	6	-13	-2	2	+
O=C(Nc1cc(Cl)ccc1N1CCOCC1)c1ccc(=O)[nH]c1	x	8	0	x	2	3	x
Cc1ccc(S(=O)(=O)/N=C(\Sc2ccccc2)c2ccccc2)cc1	-3.5*	17	3	-12	11	15	+
Cc1ccc(-c2csc(N/N=C/c3ccco3)n2)cc1	-0.79	-113	5	-10	3	-4	x
CC(C)(C)OC(=O)N1CCC(NC(=O)c2nc[nH]c2C(=O)NCC(=O)OCc2ccccc2)CC1	x	23	2	x	-1	16	x
CN(c1ccccc1)c1ccc(/C=C/[N+](=O)[O-])cc1	-3.6*	x	x	2	x	88*	i
COc1cc(C(=O)Sc2ccc(C)cc2)cc(OC)c1OC	-4.4*	-2	20	-23	5	-2	+
Cc1cccc(-n2ncc3c2CCCC3NC(=O)C2(C(N)=O)CC2)c1C (stereo unspecified)	x	-14	0	x	-6	-4	x
CCCCCCC(=O)N(O)C1CC(=O)N(c2ccc(Cl)cc2)C1=O (stereo unspecified)	-5.1*	37	0	9	-5	8	+
CC1=NNC(=O)/C1=C\c1cn(-c2ccccc2)nc1-c1ccccc1	-3.9*	x	x	8	x	82*	i
COc1ccccc1/C=C/C(=O)/C=C/c1ccccc1O	-4.2*	x	x	x	x	23	+
CSc1ccccc1OCc1cc(C(=O)N[C@H]2CCCCNC2=O)no1	x	-76	5	x	1	-2	x
COc1cccc(Nc2ncccc2C(=O)NCc2ccccc2)c1	-9.6	x	x	-10	x	-145	i
N#CC(C#N)=C1C=CC=CN1/C(=C\c1ccco1)C(=O)c1ccccc1	-3.8*	x	x	-17	x	60*	+
O=C(Nc1ccc(N2CCN(C(=O)c3ccc(Cl)cc3)CC2)cc1)c1ccc([N+](=O)[O-])o1	-4.9*	x	x	-11	x	40	+
CC1(C)Cc2c(C#N)c(NC3CCCCC3)nc(-c3ccco3)c2CO1	-4.3*	-2	1	-16	0	13	i
CC(=O)NC1=C(N(C)C2CCS(=O)(=O)C2)C(=O)c2ccccc2C1=O (stereo unspecified)	-1.5	11	17	-2	-1	-2	x
